# Reference: ChEMBL document CHEMBL3046122, “Preparation and biological activity of four epiprogoitrin myrosinase-derived products” (2001)
# The source made the active and inactive calls. No cut-off for these calls is given here.
# Legend:
# Lactuca sativa [1] = test: Toxicity against Lactuca sativa (lettuce) assessed as root apex necrosis at low concentration after 7 days; format: functional, organism-based
# Summary of the method: (§1)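 Lettuce (L. sativa cv. Romana) seeds were kept on filter paper at 20 °C for 7 days with each product at 0.4-32.0 mM. Seedlings were scored at the end for abnormalities: root apex necrosis, absent cotyledons, and imbibed seeds with broken coats from starting radicle protrusion.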
# Lactuca sativa [2] = test: Toxicity against Lactuca sativa (lettuce) assessed as imbibed seed with broken seed coat at low concentration after 7 days; format: functional, organism-based; summary of the method: as §1
# Lactuca sativa [3] = test: Toxicity against Lactuca sativa (lettuce) assessed as Inhibition of root growth at 0.4 to 2 mM after 7 days relative to control; format: functional, organism-based
# Summary of the method: (§2)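 Lettuce (L. sativa cv. Romana) seeds were kept on filter paper at 20 °C for 7 days with each product at 0.4-32.0 mM. Root length of normal seedlings was measured at the end and given as percent of the untreated control. Three replicates were run.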
# Lactuca sativa [4] = test: Antigerminative activity against Lactuca sativa (lettuce) seeds at 2 mM after 7 days relative to control; format: functional, organism-based
# Summary of the method: (§3)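 Lettuce (L. sativa cv. Romana) seeds germinated on filter paper at 20 °C for 7 days with each product at 0.4-32.0 mM. Read-out is the mean percentage of normal seedlings, expressed as percent of the untreated control.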
# Lactuca sativa [5] = test: Toxicity against Lactuca sativa (lettuce) assessed as seed radicle protrusion at low concentration after 7 days; format: functional, organism-based; summary of the method: as §1
# Lactuca sativa [6] = test: Antigerminative activity against Lactuca sativa (lettuce) seeds at 1.2 mM after 7 days relative to control; format: functional; summary of the method: as §3
# Lactuca sativa [7] = test: Antigerminative activity against Lactuca sativa (lettuce) seeds up to 0.8 mM after 7 days relative to control; format: functional, organism-based; summary of the method: as §3
# Lactuca sativa [8] = test: Toxicity against Lactuca sativa (lettuce) assessed as decrease in cotyledons at low concentration after 7 days; format: functional, organism-based; summary of the method: as §1
# Lactuca sativa [9] = test: Antigerminative activity against Lactuca sativa (lettuce) seeds up to 2.4 to 3.2 mM after 7 days relative to control; format: functional, organism-based; summary of the method: as §3
# Lactuca sativa [10] = test: Toxicity against Lactuca sativa (lettuce) assessed as Inhibition of root growth after 7 days relative to control; format: functional, organism-based; summary of the method: as §2
# Lactuca sativa [11] = test: Toxicity against Lactuca sativa (lettuce) assessed as Inhibition of root growth at 4 mM after 7 days relative to control; format: functional; set-up: scale not given: the % may be the effect or the level left
# Summary of the method: (§4)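 Lettuce (L. sativa cv. Romana) seeds germinated on filter paper at 20 °C for 7 days with doses of 0.4-32.0 mM. Root length of normal seedlings was measured at the end and expressed as percent of control. Three replicates were run, with standard error given.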
# Lactuca sativa [12] = test: Antigerminative activity against Lactuca sativa (lettuce) seeds up to 16 mM after 7 days relative to control; format: functional, organism-based
# Summary of the method: (§5)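 Lettuce seeds (L. sativa cv. Romana) incubated on filter paper at 20 °C for 7 days with each product at 0.4-32.0 mM. Read-out was the mean percentage of normal seedlings, expressed as percent of the untreated control.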
# Lactuca sativa [13] = test: Toxicity against Lactuca sativa (lettuce) assessed as root tissue rotting at 32 mM after 7 days; format: functional, organism-based
# Lactuca sativa [14] = test: Toxicity against Lactuca sativa (lettuce) assessed as decrease in root hair at 24 to 32 mM after 7 days; format: functional, organism-based
# Lactuca sativa [15] = test: Toxicity against Lactuca sativa (lettuce) assessed as branched root formation at low concentration after 7 days; format: functional, organism-based
# Lactuca sativa [16] = test: Antigerminative activity against Lactuca sativa (lettuce) seeds at 24 to 32 mM after 7 days relative to control; format: functional, organism-based; summary of the method: as §5
# Lactuca sativa [17] = test: Toxicity against Lactuca sativa (lettuce) assessed as Inhibition of root growth at 8 to 32 mM after 7 days relative to control; format: functional, organism-based; summary of the method: as §4
# Lactuca sativa [18] = test: Toxicity against Lactuca sativa (lettuce) assessed as Inhibition of root growth up to 16 mM after 7 days relative to control; format: functional, organism-based; summary of the method: as §2
# Lactuca sativa [19] = test: Antigerminative activity against Lactuca sativa (lettuce) seeds at 0.8 to 20 mM after 7 days relative to control; format: functional, organism-based; summary of the method: as §3
SMILES,Activity (Lactuca sativa [1]),Activity (Lactuca sativa [2]),Activity (Lactuca sativa [3]),Activity (Lactuca sativa [4]),Activity (Lactuca sativa [5]),Activity (Lactuca sativa [6]) [%],Activity (Lactuca sativa [7]),Activity (Lactuca sativa [8]),Activity (Lactuca sativa [9]),Activity (Lactuca sativa [10]),Activity (Lactuca sativa [11]) [%],Activity (Lactuca sativa [12]),Activity (Lactuca sativa [13]),Activity (Lactuca sativa [14]),Activity (Lactuca sativa [15]),Activity (Lactuca sativa [16]),Activity (Lactuca sativa [17]),Activity (Lactuca sativa [18]),Activity (Lactuca sativa [19])
N#CC[C@H](O)[C@@H]1CS1,Active,Active,Active,Active,Active,40,Active,Active,,,,,,,,,,,
N#CC[C@H](O)[C@H]1CS1,Active,Active,,,Active,,,Active,Active,Dose-dependent effect,,,,,,,,,
C=C[C@@H]1CNC(=S)O1,,,,,,,,,,,>40,inactive,Active,Active,Active,Active,Active,,
C=C[C@@H](O)CC#N,Active,Active,,,Active,,,Active,,,,,,,,,,inactive,Active
